Most compounds without a hit are left out; they make up all but 4.5% or so of the library.
OX1R antag-1: antagonists of human orexin 1 receptor (OX1R); OX1R-expressing cells, FRET antagonist read-out; inhibition, % at 6.6 µM; 330,000 compounds, 1.8% hits; AID 485270, 2010; in the data active = inhibition mostly above about 38%, no sharp cut-off; inactive = mostly below about 40%;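 also: 0% = agonist challenge alone and 100% = reference antagonist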
TAAR1 antagonist: human TAAR1 antagonists, primary screen, Fluo-8 calcium fluorescence, CHO RD-HGA16 cells; Trace amine-associated receptor 1 (Homo sapiens), Q96RJ0; inhibition, % at 3 µM; 360,000 compounds, 1.5% hits; antagonist; AID 624466, 2012;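 active = inhibition above a per-plate cutoff, the mean inhibition of test compounds on that plate plus 3 SD, cut at about 49% in these data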;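 also: 0% = DMSO plus EC80 beta-PEA response and 100% = DMSO alone without agonist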
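System: CHO RD-HGA16 cells bearing hTAAR1. Reagent: EC80 β-phenethylamine stimulus. Schedule: seeding 17-24 h prior, 75-min 37 °C, 30-min RT dye loading. Signal: Fluo-8 intracellular calcium dye fluorescence, real-time kinetic reads. Read-out: % inhibition from peak post-agonist over basal fluorescence ratio. Benchmarks: vehicle wells and EC80 agonist wells. Replicates: n of 1.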
GPR7 antagonist: GPR7 receptor antagonists, primary screen, cell-based, fluorescence, single concentration | inhibition, % at 4.4 µM | Neuropeptides B/W receptor type 1 (Homo sapiens), P48145 | GPR7-expressing cells, fluorescence antagonist assay | 290,000 compounds, 1.1% hits; in the data active = inhibition above about 16%, passing the limit was not always enough;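 also: cells stimulated with the agonist NPW; 0% = agonist with vehicle and 100% = vehicle without agonist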
Target sequence (P48145 whole entry, looked up): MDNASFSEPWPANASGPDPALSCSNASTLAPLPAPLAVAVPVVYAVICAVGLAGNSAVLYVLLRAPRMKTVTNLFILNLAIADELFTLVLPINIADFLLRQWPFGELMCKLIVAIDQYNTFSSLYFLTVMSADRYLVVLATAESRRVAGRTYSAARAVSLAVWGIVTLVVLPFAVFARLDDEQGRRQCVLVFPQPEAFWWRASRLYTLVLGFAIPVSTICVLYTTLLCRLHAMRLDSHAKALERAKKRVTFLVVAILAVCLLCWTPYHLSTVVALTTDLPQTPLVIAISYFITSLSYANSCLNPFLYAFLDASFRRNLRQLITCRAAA
CHO parental Ca: ATP-evoked calcium signal inhibitors, parental CHO, primary screen, counter-screen for OX1R antagonist project, cell-based, fluorescence, Fluo-8 calcium dye; 330,000 compounds, 0.63% hits; AID 463079, 2010; parental CHO-K1, ATP-induced calcium, Fluo-8 fluorescence; inhibition, % at 5.6 µM;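 active = inhibition above that plate's mean sample inhibition plus 3 SD, cut at about 26% in these data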;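 also: 0% = ATP-challenged DMSO wells and 100% = DMSO wells without ATP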
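Material – parental CHO cells · Reagent – ATP stimulus · Compound – single nominal dose of 5.6 µM per compound · Detection – Fluo-8 fluorescence · Read-out basis – percent inhibition of calcium signal · Controls – ATP-challenged DMSO wells low, unchallenged DMSO wells high · Repeats – no replicates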
OX1R antag-2: OX1R (HCRTR1) antagonists, primary screen, fluorescence, CHO/OX1R cells, Fluo-8 calcium, orexin A. Orexin/Hypocretin receptor type 1 (Homo sapiens), O43613. Fluo-8 calcium fluorescence. inhibition, % at 5 µM. 330,000 compounds, 0.43% hits. AID 434989, 2010;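 active = inhibition above its plate's threshold, mean inhibition of all tested compounds on the plate plus 3 SD, cut at about 37% in these data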;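 also: 0% = orexin A challenge wells and 100% = SB-334867-A antagonist wells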
TAAR1 agonist: human TAAR1 agonists, primary screen, Fluo-8 calcium fluorescence, CHO RD-HGA16 cells | Trace amine-associated receptor 1 (Homo sapiens), Q96RJ0 | vehicle wells 0%, saturating PEA agonist 100% | activation, % at 3 µM | 360,000 compounds, 0.99% hits | AID 624467, 2012;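 active = activation above the mean activation of all test compounds in the run plus 3 SD, cut at about 38% in these data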
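Assay system: CHO-derived RD-HGA16 cells with stable Gα16 and human TAAR1; timing: 17-24 h seeding, 75 min 37 °C dye, 30 min RT; read-out: % activation from peak over basal fluorescence ratio, DMSO-to-PEA scaled; measured by: kinetic Fluo-8 calcium fluorescence; benchmarks: low control DMSO, high control PEA (EC100); doses: 3 µM single concentration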
OX1R Fluo8 conf: OX1R (HCRTR1) antagonists, confirmation, fluorescence, CHO/OX1R cells, Fluo-8 calcium, orexin A | shares compounds with OX1R antag-2 | orexin A calcium Fluo-8 fluorescence | inhibition, % at 5 µM | 1,100 compounds, 38% hits | AID 492963, 2010; in the data active = inhibition above about 29%;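 also: 0% = agonist challenge alone and 100% = reference antagonist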
CHO Ca counter: ATP-evoked calcium inhibition in parental CHO, counter-screen for OX1R antagonist project, cell-based, fluorescence, CHO-K1, triplicate. shares compounds with OX1R antag-2. ATP-induced calcium, Fluo-8 fluorescence. inhibition, % at 5.6 µM. 1,100 compounds, 9.3% hits. AID 492965, 2010;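 active = inhibition above a per-plate limit, the mean inhibition of that plate's test compounds plus 3 SD, cut at about 25% in these data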;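 also: 0% = ATP challenge with DMSO and 100% = DMSO without ATP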
Numbers without * were called inactive; nt = no result shown.

SMILES	OX1R antag-1	TAAR1 antagonist	GPR7 antagonist	CHO parental Ca	OX1R antag-2	TAAR1 agonist	OX1R Fluo8 conf	CHO Ca counter
O=S(=O)(NCc1ccccc1)c1ccc(NC(=S)NCc2ccco2)cc1	-6	53*	-3	13	30	41*	40*	22
O=C(CN(C(=O)c1csnn1)c1cccc(Cl)c1)NC1CCCCC1	27	0	2	0	-12	3	nt	nt
CCc1ccc(NS(=O)(=O)c2ccc3[nH]cc(C(=O)N4CCc5ccccc54)c(=O)c3c2)cc1	68	-3	2	-15	31	2	32*	-11
Cc1ccc(C)c(NS(=O)(=O)c2cc(C(=O)Nc3cccc(N(C)S(C)(=O)=O)c3)ccc2C)c1	34	23	2	16	65*	15	36*	-8
COC(=O)c1cc2c(c3c4ccccc4n(S(=O)(=O)c4ccc(OC)cc4)c13)C(=O)N(Cc1ccco1)C2	nt	-27	nt	nt	nt	0	nt	nt
COc1cc(SC)ccc1C(=O)OC(C)C(=O)Nc1ccc(NC(C)=O)cc1 (stereo not drawn)	25	-27	8	-21	-20	1	nt	nt
CCOC(=O)CN1C(=O)S/C(=C/c2ccc3c(c2)n(C)c(=O)n3C)C1=O	8	-4	-6	-6	-21	1	nt	nt
COc1ccc(CCNc2c(C)c(C)nc3ncnn23)cc1	11	21	18	16	45*	10	25	77*
Cc1ccc(S(=O)(=O)N2CCOCC2)cc1NC(=O)COC(=O)CCc1c[nH]c2ccccc12	30	36	nt	-9	32	13	-2	-14
Cc1ccc2cc(C(c3nnnn3C3CCCC3)N3CCN(c4ccc(F)cc4)CC3)c(=O)[nH]c2c1 (stereo not drawn)	10	-3	4	-26	-21	8	nt	nt
Cc1cccc(N2CCN(C(=O)C3CCN(c4ncnc5c4nc4n5CCCCC4)CC3)CC2C)c1 (stereo not drawn)	13	49*	0	3	37	13	1	-7
N#CCc1ccc(NC(=O)Nc2cccc(Cl)c2)cc1	40	15	3	13	36	28	18	34*
Cc1cccc(C)c1OCC(=O)Nc1cccc(-c2nnc(-c3ccccc3)o2)c1	10	-3	-6	-5	-31	12	nt	nt
Cc1ccc(-c2ccccc2[C@@H]2C[C@H]3CN(C)C(=O)[C@]34CCCN24)o1	19	-5	-8	-19	-19	7	nt	nt
C[C@@H]1CCCCO[C@@H](CN(C)C(=O)Nc2ccccc2)[C@@H](C)CN([C@H](C)CO)C(=O)c2cc(NC(=O)NC3CCCCC3)ccc2O1	nt	-8	nt	nt	nt	3	nt	nt
COc1ccc(C(=O)C[n+]2cc(-c3ccc(OC)cc3)n3c2CCCC3)cc1	14	3	-5	2	0	5	nt	nt
C/C(=N/NC(=O)c1cc(C)[nH]n1)c1ccncc1	9	-6	-3	9	-10	-2	nt	nt
CCNc1nc(NCC)nc(N/N=C/c2ccc(Br)cc2)n1	15	4	-6	-4	-26	6	nt	nt
Cc1ccc(C)c(CNc2ccc(S(=O)(=O)N3CCCCC3)cc2)c1	3	12	nt	7	44*	8	-6	53*
CSc1cccc(NC(=S)NN/C(=N/S(=O)(=O)c2ccccc2)N2CCCC2)c1	nt	0	nt	nt	nt	2	nt	nt
COc1cccc2[nH]c3c(N4CCc5ccccc5C4)ncnc3c12	13	nt	-5	-22	-22	nt	nt	nt
COCC(=O)Nc1cc(C(=O)NCC(C)C)ccc1Cl	6	2	-6	2	32	2	-3	-1
